In ChEMBL document CHEMBL1126160, “Synthesis and structure-activity relationships of 7-diazabicycloalkylquinolones, including danofloxacin, a new quinolone antibacterial agent for veterinary medicine” (J Med Chem, 1992):
≈ marks a conversion by molar mass, not a printed value.

Tests used:
[1] = system: Actinobacillus pleuropneumoniae; assay: In vitro antibacterial activity against anaerobically grown Actinobacillus pleuropneumoniae ([…]); assay type: functional
Method in brief: (§1)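 Agar dilution MICs. Anaerobic strains were tested on tryptose agar with 5% bovine blood and incubated 48 h at 39 °C in an anaerobe chamber under N2/CO2/H2 (80:10:10).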

[2] = system: Trueperella pyogenes; assay: In vitro antibacterial activity against anaerobically grown Actinomyces pyogenes (14D002); assay type: functional; method in brief: as §1
[3] = system: Phocaeicola vulgatus; assay: In vitro antibacterial activity against anaerobically grown Bacteroides vulgatus (78D029); assay type: functional; method in brief: as §1
[4] = system: Bordetella bronchiseptica; assay: In vitro antibacterial activity against aerobically grown Bordetella bronchiseptica (73A009); assay type: functional
Method in brief: (§2)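 Agar dilution MICs. Aerobic strains were tested on brain heart infusion agar and incubated aerobically at 37 °C for 18–20 h.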

[5] = system: Escherichia coli; assay: In vivo protective dose was evaluated against Escherichia coli (51A266) in mouse(sc); assay type: functional; conditions: read-out: PD50
Method in brief: (§3)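 Female CF-1 mice (15 g), groups of 10, challenged ip with 0.5 mL bacterial suspension (P. multocida 59A006 or E. coli 51A266 at 3.0 × 10^8 cfu/mL; S. choleraesuis 58B010 at 8.5 × 10^2 cfu/mL). Drug given sc or po at 30 min, 4 h and 24 h after challenge; survival recorded at 96 h; PD50 by probit analysis.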

[6] = system: Escherichia coli; assay: In vitro antibacterial activity against aerobically grown Escherichia coli (51A538); assay type: functional; method in brief: as §2
[7] = system: Escherichia coli; assay: Escherichia coli DNA cleavage endpoint value which is the minimum amount required (in micro g/mL) to induce detectable cleavage of supercoiled pBR322 substrate to linear form (gyrase); assay type: functional; conditions: read-out: MIC
Method in brief: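 DNA gyrase A and B subunits were purified from E. coli overproducers. About 2 units of holoenzyme were incubated with pBR322 in Tris-HCl pH 7.5 containing MgCl2, spermidine, DTT, 0.2 mM ATP, BSA and tRNA. Drug was added as 2-fold serial dilutions, and reactions ran for 60 min at 25 °C. Reactions were stopped with SDS and proteinase K, then run on agarose and stained with ethidium. The endpoint was the lowest concentration giving detectable linear DNA.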

[8] = In vitro antibacterial activity against Aerobically grown Pasteurella haemolytica (59B018); assay type: functional; conditions: Mannheimia haemolytica; method in brief: as §2
[9] = system: Pasteurella multocida; assay: In vitro antibacterial activity against aerobically grown Pasteurella multocida (59A006); assay type: functional; method in brief: as §2
[10] = system: Salmonella enterica; assay: In vitro antibacterial activity against aerobically grown Salmonella choleraesuis (58B015); assay type: functional
[11] = system: Staphylococcus aureus; assay: In vitro antibacterial activity against aerobically grown Staphylococcus aureus (54B004); assay type: functional; method in brief: as §2
[12] = In vitro evaluation for antibacterial activity against anaerobically grown Treponema hyodysenteriae (94A007); assay type: functional; conditions: Brachyspira hyodysenteriae
[13] = system: Clostridium perfringens; assay: microbe, parasite or virus in culture; assay type: functional
[14] = system: Pasteurella multocida; assay: In vivo protective dose was evaluated Pasteurella multocida (59A006) in mouse(sc); assay type: functional; conditions: read-out: PD50; method in brief: as §3
[15] = system: Pasteurella multocida; assay: In vivo protective dose was evaluated against Pasteurella multocida (59A006) in mouse(sc); assay type: functional; conditions: read-out: PD50; method in brief: as §3
[16] = Compound was evaluated for aqueous solubility at pH 7.2; conditions: buffer
[17] = system: Escherichia coli; assay: In vivo protective dose was evaluated against Escherichia coli (51A266) in mouse(po); assay type: functional; conditions: read-out: PD50; method in brief: as §3
[18] = system: Mannheimia haemolytica; assay: Compound was evaluated for minimum effective dose against Pasteurella haemolytica, intramuscular dose administration; assay type: functional; conditions: im, read-out: MED
Method in brief: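 Calves acid-treated intratracheally with 0.6 mL 8% acetic acid at 24 h and 4 h before endotracheal challenge with 50 mL P. haemolytica B280PA (~5 × 10^8 cfu/mL). im dosing of 2.5% or 5% solution in sterile water, day 0 and day 1 (SID × 2). Clinical signs and temperature recorded days 0–5; lungs scored and cultured. MED = lowest dose giving significant (65%) reduction of lung pathology.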

[19] = system: Pasteurella multocida; assay: In vivo protective dose was evaluated against Pasteurella multocida (59A006) in mouse(po); assay type: functional; conditions: read-out: PD50; method in brief: as §3
[20] = system: Actinobacillus pleuropneumoniae; assay: Compound was evaluated for minimum effective dose against Actinobacillus pleuropneumonia, intramuscular dose administration; conditions: im, read-out: MED

Row | SMILES | MIC [1] [mg/L] | MIC [2] [mg/L] | MIC [3] [mg/L] | MIC [4] [mg/L] | ED50 [5] [mg/kg] | MIC [6] [mg/L] | minimum concentration inducing gyrase-mediated DNA cleavage [7] [µg/mL] | MIC [8] [mg/L] | MIC [9] [mg/L] | MIC [10] [mg/L] | MIC [11] [mg/L] | MIC [12] [mg/L] | MIC [13] [mg/L] | ED50 [14] [mg/kg] | ED50 [15] [mg/kg] | solubility [16] [mg/mL] | ED50 [17] [mg/kg] | minimal effective dose [18] [mg/kg] | ED50 [19] [mg/kg] | minimal effective dose [20] [mg/kg]
1 | Cl.O.O=C(O)c1cn(C2CC2)c2cc(N3CCN4CCC3CC4)c(F)cc2c1=O | 0.05 | 1.56 | 0.39 | 0.39 | 0.09 | 0.02 | 0.39 | 0.01 | < 0.002 | 0.02 | 0.05 | 0.39 | 0.05 |  |  |  |  |  |  | 
2 | CCn1cc(C(=O)O)c(=O)c2cc(F)c(N3CC[C@H]4CCC(C3)N4C)cc21 | 0.78 (≈ 2.09 µM) | > 3.13 | > 3.13 | > 1.56 |  | > 1.56 | 1.56 | 1.56 (≈ 4.18 µM) | 0.39 (≈ 1.04 µM) | > 1.56 | 1.56 (≈ 4.18 µM) | > 3.13 | 1.56 (≈ 4.18 µM) | 1.03 |  |  |  |  |  | 
3 | CCn1cc(C(=O)O)c(=O)c2cc(F)c(N3CCN4CCCC3C4)cc21 (centres undefined) | 0.05 (≈ 0.139 µM) | > 3.13 | 3.13 (≈ 8.71 µM) | > 1.56 | 1.36 | 0.2 (≈ 0.556 µM) | 3.12 | 0.1 (≈ 0.278 µM) | 0.02 (≈ 0.0556 µM) | 0.2 (≈ 0.556 µM) | 0.39 (≈ 1.09 µM) | 0.39 (≈ 1.09 µM) | 0.39 (≈ 1.09 µM) |  | 0.71 |  |  |  |  | 
4 | O=C(O)c1cn(C2CC2)c2cc(N3C[C@@H]4C[C@H]3CN4)c(F)cc2c1=O | 0.1 (≈ 0.291 µM) | 3.13 (≈ 9.12 µM) | > 3.13 | > 1.56 | 0.92 | 0.1 (≈ 0.291 µM) | 0.39 | 0.2 (≈ 0.582 µM) | 0.2 (≈ 0.582 µM) | 0.05 (≈ 0.146 µM) | 1.56 (≈ 4.54 µM) | 1.56 (≈ 4.54 µM) | 0.1 (≈ 0.291 µM) |  | 0.2 | 0.077 (≈ 224 µM) |  |  |  | 
5 | CN1C2CC[C@@H]1CCN(c1cc3c(cc1F)c(=O)c(C(=O)O)cn3C1CC1)C2 | 0.2 (≈ 0.519 µM) | 3.13 (≈ 8.12 µM) | 3.13 (≈ 8.12 µM) | > 1.56 |  | 0.39 (≈ 1.01 µM) | 3.12 | 0.2 (≈ 0.519 µM) | 0.05 (≈ 0.13 µM) | 0.39 (≈ 1.01 µM) | 0.39 (≈ 1.01 µM) | 1.56 (≈ 4.05 µM) | 0.2 (≈ 0.519 µM) |  | 0.43 |  |  |  |  | 
6 | CN1C[C@H]2C[C@@H]1CN2c1cc2c(cc1F)c(=O)c(C(=O)O)cn2C1CC1 | 0.05 (≈ 0.14 µM) | 3.13 (≈ 8.76 µM) | 3.13 (≈ 8.76 µM) | 1.56 (≈ 4.37 µM) |  | 0.05 (≈ 0.14 µM) | 0.19 | 0.05 (≈ 0.14 µM) | 0.02 (≈ 0.056 µM) | 0.1 (≈ 0.28 µM) | 0.39 (≈ 1.09 µM) | 1.56 (≈ 4.37 µM) | 0.2 (≈ 0.56 µM) | 0.22 |  |  |  |  |  | 
7 | CN1[C@@H]2CC[C@H]1CN(c1cc3c(cc1F)c(=O)c(C(=O)O)cn3C1CC1)C2 | 0.39 (≈ 1.05 µM) | 3.13 (≈ 8.43 µM) | 1.56 (≈ 4.2 µM) | 1.56 (≈ 4.2 µM) | 0.15 | 0.1 (≈ 0.269 µM) | 0.78 | 0.1 (≈ 0.269 µM) | 0.05 (≈ 0.135 µM) | 0.2 (≈ 0.538 µM) | 0.1 (≈ 0.269 µM) | 0.78 (≈ 2.1 µM) | 0.1 (≈ 0.269 µM) |  | 0.37 |  | 3.8 | 0.3 | 0.98 | 0.3
